Measured values from ChEMBL document CHEMBL1142963, “Novel sigma receptor ligands: synthesis and biological profile” (J Med Chem, 2007).
Calls of active or inactive are those of the source. The calls are words filed in the database; no cut-off is given here.

Assays:
[1] = Increase in apoptosis in albino Wistar rat primary 14 DIV astroglial cells at 25 uM after 24 hrs by TUNEL assay relative to control; assay type: functional
Procedure, shortened: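 Astrocytes at 14 DIV were treated 24 h at 25 µM. TUNEL labelling with fluorescein-dUTP at free 3′-OH DNA ends; apoptotic cells appear green (FITC), nonapoptotic cells red (PI). Apoptotic cells were counted against all cells in 10 random fields per dish and expressed as a percentage.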

Rattus norvegicus [2] = organism: Rattus norvegicus; test: Increase in TG-2 expression in albino Wistar rat primary astroglial cells at 25 uM after 24 hrs; assay type: functional
Procedure, shortened: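 Primary Wistar rat astrocytes at 14 DIV were exposed to ligand 25 µM for 24 h. Densitometric percentage of TG-2 versus untreated control; HUVEC extract as positive control. Mean ± SD of four experiments.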

Rattus norvegicus [3] = organism: Rattus norvegicus; test: Activity at sigma 2 receptor in rat astroglial cells; assay type: cell-based
Rattus norvegicus [4] = organism: Rattus norvegicus; test: Increase of caspase 3 cleavage in albino Wistar rat primary astroglial cells at 25 uM after 24 hrs relative to control; assay type: functional
Procedure, shortened: (§1)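 Primary astrocytes from 1–2-day-old Wistar rat brains were grown 14 DIV, then exposed to ligand 25 µM for 24 h. Cells were lysed and sonicated, and 30 µg protein was run on 10% SDS-PAGE. Mean ± SD of four experiments; t test.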

[5] = Displacement of [3H]DTG rom guinea pig brain sigma 2 receptor; design: species or system Cavia porcellus
Rattus norvegicus [6] = organism: Rattus norvegicus; test: Increase in TG-2 expression in albino Wistar rat primary 14 DIV astroglial cell at 25 uM after 24 hrs by CLSM analysis; assay type: functional
Procedure, shortened: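 Astrocytes at 14 DIV were treated with 25 µM for 24 h and fixed in 4% paraformaldehyde for 20 min. They were blocked with 1% normal serum for 1 h, then incubated overnight with anti-TG-2 monoclonal (1:500), followed by FITC and TRITC anti-IgG (1:64, 2 h each). Confocal imaging at fixed settings measured cytosolic and nuclear fluorescence intensity versus control after nonspecific subtraction.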

Rattus norvegicus [7] = organism: Rattus norvegicus; test: Decrease of caspase 3 cleavage in albino Wistar rat primary astroglial cells at 25 uM after 24 hrs relative to control; assay type: functional; procedure, shortened: as §1
[8] = target: Sigma non-opioid intracellular receptor 1 (Cavia porcellus, UniProt Q60492); test: Displacement of [3H](+)-pentazocine from guinea pig brain sigma 1 receptor
Sigma non-opioid intracellular receptor 1, sequence (Q60492 whole entry): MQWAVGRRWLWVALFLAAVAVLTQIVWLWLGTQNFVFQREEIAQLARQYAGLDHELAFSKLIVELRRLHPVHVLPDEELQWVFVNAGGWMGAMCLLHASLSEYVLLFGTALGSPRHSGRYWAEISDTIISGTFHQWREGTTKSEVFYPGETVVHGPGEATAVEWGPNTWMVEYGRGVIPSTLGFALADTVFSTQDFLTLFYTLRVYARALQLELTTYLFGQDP

CC[C@H]1C[C@H]2C[C@H]3c4[nH]c5ccc(OC)cc5c4CCN(C2)[C@@H]13 [IBOGAINE]
Ratio [1]: 95% | Activity (Rattus norvegicus [2]): Active | Activity (Rattus norvegicus [3]; filed as agonist): Agonist | Activity (Rattus norvegicus [4]): Active | Ki [5]: 9310 nM | Activity (Rattus norvegicus [6]): Active

CC(C)=CCN1CC[C@]2(C)c3cc(O)ccc3C[C@H]1[C@H]2C [(+)-PENTAZOCINE]
Activity (Rattus norvegicus [3]): inactive | Activity (Rattus norvegicus [7]): Active | Ki [5]: 1540 nM

COC(=O)C1(c2ccc([N+](=O)[O-])cc2)CC1CN1CCN(c2ncccn2)CC1 (stereo not given)
Ki [8]: 619 nM | Ki [5]: > 10000 nM

COC(=O)C1(c2ccc(Cl)cc2)CC1CN1CCC(Cc2ccccc2)CC1 (stereo not given)
Ki [8]: 0.82 nM | Ki [5]: 11.9 nM

COC(=O)C1(c2ccc(Cl)cc2)CC1CN1CCC(O)(c2ccccc2)CC1 (stereo not given)
Ki [8]: 1.7 nM | Ki [5]: 19 nM

COC(=O)C1(c2ccc(Cl)cc2)CC1CN1CCN(c2ncccn2)CC1 (stereo not given)
Ki [8]: 350 nM | Ki [5]: 2710 nM

COC(=O)C1(c2ccc(C)cc2)CC1CN1CCC(Cc2ccccc2)CC1 (stereo not given)
Ki [8]: 0.97 nM | Ki [5]: 8.9 nM

COC(=O)C1(c2ccc(C)cc2)CC1CN1CCN(c2ccccn2)CC1 (stereo not given)
Ki [8]: 497 nM | Ki [5]: 2170 nM

COC(=O)C1(c2ccccc2)CC1CN1CCN(c2ncccn2)CC1 (stereo not given)
Ki [8]: 3090 nM | Ki [5]: > 10000 nM

COC(=O)C1(c2ccc(N)cc2)CC1CN1CCN(c2ncccn2)CC1 (stereo not given)
Ki [8]: > 10000 nM | Ki [5]: 3590 nM

COC(=O)C1(c2ccc(OC)cc2)CC1CN1CCC(O)(c2ccccc2)CC1 (stereo not given)
Ki [8]: 3.1 nM | Ki [5]: 53 nM

COC(=O)C1(c2ccccc2)CC1CN1CCC(O)(c2ccccc2)CC1 (stereo not given)
Ki [8]: 3.1 nM | Ki [5]: 34 nM

COC(=O)C1(c2ccc(OC)cc2)CC1CN1CCC(Cc2ccccc2)CC1 (stereo not given)
Ki [8]: 1 nM | Ki [5]: 14 nM

CC[C@H]1C[C@@H]2C[C@H]3c4[nH]c5ccc(OC)cc5c4CCN(C2)[C@@H]13 [IBOGAINE]
Ki [8]: 250 nM

COC(=O)C1(c2ccc([N+](=O)[O-])cc2)CC1CN1CCC(Cc2ccccc2)CC1 (stereo not given)
Ki [8]: 0.68 nM | Ki [5]: 9 nM

COC(=O)C1(c2ccc(Cl)cc2)CC1CN1CCN(c2ccccn2)CC1 (stereo not given)
Ki [8]: 707 nM | Ki [5]: 2400 nM

COC(=O)C1(c2ccc(N)cc2)CC1CN1CCN(c2ccccn2)CC1 (stereo not given)
Ki [8]: > 10000 nM | Ki [5]: > 10000 nM

CN(C)CCN(C)CCc1ccc(Cl)c(Cl)c1
Ratio [1]: 7% | Activity (Rattus norvegicus [2]): inactive | Activity (Rattus norvegicus [3]; filed as agonist): Agonist | Activity (Rattus norvegicus [7]): Active | Activity (Rattus norvegicus [6]): Active

Cc1ccccc1NC(=N)Nc1ccccc1C [DITOLYLGUANIDINE]
Ki [5]: 49 nM

COC(=O)C1(c2ccccc2)CC1CN1CCN(c2ccccn2)CC1 (stereo not given)
Ki [8]: 1330 nM | Ki [5]: 6290 nM

COC(=O)C1(c2ccc([N+](=O)[O-])cc2)CC1CN1CCN(c2ccccn2)CC1 (stereo not given)
Ki [8]: 769 nM | Ki [5]: > 10000 nM

COC(=O)C1(c2ccc([N+](=O)[O-])cc2)CC1CN1CCC(O)(c2ccccc2)CC1 (stereo not given)
Ki [8]: 1.9 nM | Ki [5]: 18 nM

COC(=O)C1(c2ccc(C)cc2)CC1CN1CCN(c2ncccn2)CC1 (stereo not given)
Ki [8]: 353 nM | Ki [5]: 3360 nM

COC(=O)C1(c2ccc(OC)cc2)CC1CN1CCN(c2ccccn2)CC1 (stereo not given)
Ki [8]: 1260 nM | Ki [5]: > 10000 nM

COC(=O)C1(c2ccccc2)CC1CN1CCC(Cc2ccccc2)CC1 (stereo not given)
Ki [8]: 2.2 nM | Ki [5]: 13.2 nM

COC(=O)C1(c2ccc(OC)cc2)CC1CN1CCN(c2ncccn2)CC1 (stereo not given)
Ki [8]: 2030 nM | Ki [5]: > 10000 nM

O=C(CCCN1CCC(O)(c2ccc(Cl)cc2)CC1)c1ccc(F)cc1
Activity (Rattus norvegicus [3]; filed as agonist): Agonist | Activity (Rattus norvegicus [6]): Active
